Test [1] concerns Toxoplasma gondii. The test can be described thus: Inhibition of Toxoplasma gondii 2F1 invasion in HFF cells assessed as beta-galactosidase activity at 10 uM. In kind it is functional, organism-based. The essentials:
(§1)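 2F1 tachyzoites in invasion medium (DMEM, 1% FBS, 10 mM HEPES) at 4 × 10^6/ml, preincubated 15 min at room temperature with inhibitor (10 or 50 μM) or DMSO, then loaded onto HFF monolayers for 30 min at 37°C, 5% CO2. Washed six times with cold PBS containing Ca/Mg, lysed, and β-gal measured with CPRG (45 min, 37°C) at A550. Two independent experiments in duplicate.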

Test [2] deals with Toxoplasma gondii. The test can be described thus: Inhibition of Toxoplasma gondii 2F1 invasion in HFF cells assessed as beta-galactosidase activity at 50 uM relative to control. In kind it is functional. The conditions noted are these: 2F1, HFF. A digest of the protocol: as §1
In test [3] the test system is Toxoplasma gondii. The test can be described thus: Inhibition of Toxoplasma gondii 2F1 invasion in HFF cells by red/green invasion assay. In kind it is functional, organism-based. The conditions noted are these: 2F1, HFF. The essentials:
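Red/green assay: 2F1 parasites (5 × 10^7/ml in invasion medium) preincubated 15 min at room temperature with inhibitor (0.1 to 100 μM) or DMSO, then put on HFF for 15 min at 37°C. After fixation, attached parasites were stained with rabbit anti-SAG1 before permeabilization and invaded ones with MAb 9E11 after 0.1% Triton; DAPI marked nuclei. Associated parasites per host nucleus normalized to solvent control; three experiments, eight fields/well.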

Test [4] deals with Toxoplasma gondii. The test can be described thus: Effect on gliding motility in Toxoplasma gondii RH at 50 uM. In kind it is functional, organism-based. A digest of the protocol: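 RH tachyzoites in HHE medium (HBSS, 10 mM HEPES, 1 mM EGTA), pretreated 15 min at room temperature with 50 μM inhibitor or DMSO, then allowed to glide 15 min at 37°C on slides coated with 50% FBS or poly-L-lysine. Fixed, and SAG1-containing trails stained with MAb 9E11 and visualized by epifluorescence at ×600.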

In test [5] the test system is Toxoplasma gondii. The test can be described thus: Reduction of AMA1 secretion in Toxoplasma gondii 2F1 at 50 uM. Type of test: functional, organism-based. A digest of the protocol: (§2)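 2F1 parasites in DGH medium (DMEM, 2 mM glutamine, 10 mM HEPES), ~3–6 × 10^7 per reaction, pretreated 15 min at room temperature with 50 μM inhibitor or DMSO. Induced secretion used 2 min at 37°C with 1% ethanol; basal secretion used 20 min at 37°C without ethanol. Supernatant (ESA) immunoblotted for MIC2, AMA1, MIC5, MIC10 and GRA1; chemiluminescence quantified by CCD.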

Test [6] concerns Toxoplasma gondii. The test can be described thus: Reduction of MIC5 secretion in Toxoplasma gondii 2F1 at 50 uM. Type of test: functional, organism-based. The essentials: as §2
Test [7] has as its system Toxoplasma gondii. The test can be described thus: Reduction of MIC10 secretion in Toxoplasma gondii 2F1 at 50 uM. Type of test: functional, organism-based. A digest of the protocol:
as §2

Test [8] relates to Toxoplasma gondii. The test can be described thus: Inhibition of microneme protein secretion in Toxoplasma gondii 2F1.

pIC50: −log10 of the molar value. Activity calls are given as the source filed them. No cut-off for these calls is given here.

For the compound `Cc1cccc(C)c1C(=O)OCC(=O)CN`, the outcome with Toxoplasma gondii [1] was inactive.
As to `CC(C)C[C@H](/C=C/S(=O)(=O)c1ccccc1)NC(=O)[C@@H](CC(C)C)NC(=O)[C@@H](CC(C)C)NC(=O)Cc1cc(I)c(O)c([N+](=O)[O-])c1`, the outcome with Toxoplasma gondii [1] was inactive.
As to `CC(=O)N1CCC[C@H]1C(=O)N[C@@H](CCCCN)C(=O)N[C@@H](CCCCN)C(=O)N[C@H](/C=C/S(=O)(=O)c1ccccc1)CC(N)=O`, the outcome with Toxoplasma gondii [1] was inactive.
For the compound `CC(=O)N1CCC[C@H]1C(=O)N[C@@H](CCCNC(=N)N)C(=O)N[C@@H](CCCCN)C(=O)N[C@H](/C=C/S(=O)(=O)c1ccccc1)CC(N)=O`, the outcome in the test with Toxoplasma gondii [1] was inactive.
Turning to `CC(=O)N[C@@H](Cc1ccc(O)cc1)C(=O)N[C@@H](CCCCN)C(=O)N[C@@H](CCCCN)C(=O)N[C@H](/C=C/S(=O)(=O)c1ccccc1)CC(N)=O`, the outcome in the test with Toxoplasma gondii [1] was inactive.
Turning to `CN1CCN(C(=O)N[C@@H](Cc2ccccc2)C(=O)N[C@H](/C=C/S(=O)(=O)c2ccccc2)CCc2ccccc2)CC1`, in the test with Toxoplasma gondii [1], the outcome was inactive.
As for `Cc1cccc(C)c1C(=O)OCC(=O)[C@@H](N)CC(C)C`, the result with Toxoplasma gondii [1] was inactive.
As to `CC(C)C[C@H](/C=C/S(=O)(=O)c1ccccc1)NC(=O)[C@@H](CC(C)C)NC(=O)[C@@H](CC(C)C)NC(=O)OCc1ccccc1`, the result in the test with Toxoplasma gondii [1] was inactive. Further, in the test with Toxoplasma gondii [2], the inhibition at 50 µM stood at 50%. The pIC50 with Toxoplasma gondii [3] was 4.90; with Toxoplasma gondii [8] it was 4.30. In addition, the outcome in the test with Toxoplasma gondii [4], in the test with Toxoplasma gondii [5], in the test on Toxoplasma gondii [6] and in the test on Toxoplasma gondii [7] was Active.
Regarding `CC(=O)N[C@@H](Cc1ccc(O)cc1)C(=O)N[C@@H](CCCCN)C(=O)N[C@@H](CCCNC(=N)N)C(=O)N[C@H](/C=C/S(=O)(=O)c1ccccc1)CC(N)=O`, the result with Toxoplasma gondii [1] was inactive.
With `CC(C)C[C@@H](NC(=O)N1CCOCC1)C(=O)N[C@@H](/C=C/S(=O)(=O)c1ccccc1)CCc1ccccc1`, the inhibition at 50 µM with Toxoplasma gondii [2] turned out to be 70%. Also, the pIC50 in the test on Toxoplasma gondii [3] was 5.00; in the test on Toxoplasma gondii [8] it was 4.60. Besides, the result with Toxoplasma gondii [4], in the test with Toxoplasma gondii [5], in the test on Toxoplasma gondii [6] and with Toxoplasma gondii [7] was Active.
Consider `Cc1cccc(C)c1C(=O)OCC(=O)[C@@H](N)CC(N)=O`, for which the outcome with Toxoplasma gondii [1] was inactive.
For the compound `CC(=O)N[C@@H](Cc1ccc(O)cc1)C(=O)N[C@@H](CCCNC(=N)N)C(=O)N[C@@H](CC(C)C)C(=O)N[C@H](/C=C/S(=O)(=O)c1ccccc1)CC(N)=O`, the outcome in the test with Toxoplasma gondii [1] was inactive.
Take `CC(=O)N[C@@H](Cc1ccc(O)cc1)C(=O)N[C@@H](CCCCN)C(=O)N[C@@H](CC(C)C)C(=O)N[C@H](/C=C/S(=O)(=O)c1ccccc1)CC(N)=O`: in the test on Toxoplasma gondii [1], the outcome was inactive.
The same measure, in the same setting: the result for `CCOC(=O)C1OC1C(=O)N[C@@H](CC(C)C)C(=O)NCCc1ccc(O)cc1` (stereo partly drawn) reads “inactive”.
Regarding `CC(C)C[C@H](NC(=O)[C@H]1O[C@@H]1C(=O)O)C(=O)NCCCCN=C(N)N`, the outcome in the test on Toxoplasma gondii [1] was inactive.
Same read-out and setting: the entry for `Cc1cccc(C)c1C(=O)OCC(=O)[C@@H](N)CCCNC(=N)N` is “inactive”; for `CC(=O)N[C@@H](Cc1ccc(O)cc1)C(=O)N[C@@H](CCCNC(=N)N)C(=O)N[C@@H](CCCCN)C(=O)N[C@H](/C=C/S(=O)(=O)c1ccccc1)CC(N)=O` it is “inactive”.
`CCOC(=O)[C@H]1O[C@@H]1C(=O)N[C@@H](CC(C)C)C(=O)NCCC(C)C`: the outcome in the test with Toxoplasma gondii [1] was inactive.
On the same count and under the same terms, the result for `CC(=O)N1CCC[C@H]1C(=O)N[C@@H](CCCNC(=N)N)C(=O)N[C@@H](CC(C)C)C(=O)N[C@H](/C=C/S(=O)(=O)c1ccccc1)CC(N)=O` reads “inactive”; that for `CC(=O)N1CCC[C@H]1C(=O)N[C@@H](CCCCN)C(=O)N[C@@H](CC(C)C)C(=O)N[C@H](/C=C/S(=O)(=O)c1ccccc1)CC(N)=O`, “inactive”; that for `CC(C)C[C@@H](/C=C/S(C)(=O)=O)NC(=O)[C@H](CC(C)C)NC(=O)[C@H](CC(C)C)NC(=O)[C@@H](N)Cc1ccc(O)cc1`, “inactive”.
The same measure, in the same setting: the entry for `CC(=O)N1CCC[C@H]1C(=O)N[C@@H](CCCCN)C(=O)N[C@@H](CCCNC(=N)N)C(=O)N[C@H](/C=C/S(=O)(=O)c1ccccc1)CC(N)=O` is “inactive”; for `CCC(C)[C@H](NC(=O)C1OC1C(=O)NCC(C)C)C(=O)N1CCC[C@@H]1C(=O)O` (stereo partly drawn) it is “inactive”.
With `O=c1oc(Cl)c(Cl)c2ccccc12`, the result in the test on Toxoplasma gondii [1] was inactive. Moreover, the pIC50 in the test on Toxoplasma gondii [3] was 4.90.

The term inhibition denotes the change of the read-out against control, counted positive when it falls. For orientation: pIC50 means −log10 of the IC50, conventionally taken in molar units. The low end stands for a high IC50, the high end for a low IC50.

The values are drawn from ChEMBL document CHEMBL1142206, “Cysteine protease inhibitors block Toxoplasma gondii microneme secretion and cell invasion” (Antimicrob Agents Chemother, 2007).
